Reference: ChEMBL document CHEMBL4765235, “Discovery of N-[Bis(4-methoxyphenyl)methyl]-4-hydroxy-2-(pyridazin-3-yl)pyrimidine-5-carboxamide (MK-8617), an Orally Active Pan-Inhibitor of Hypoxia-Inducible Factor Prolyl Hydroxylase 1-3 (HIF PHD1-3) for the Treatment of Anemia” (J Med Chem, 2016)
One block for each molecule: values may come before it.

Columns and labels:
[1] = In vivo inhibition of HIF-PHD2 in C57BL/6 mouse assessed as serum erythropoietin level at 15 mg/kg, iv measured after 4 hrs; assay type: functional
Method in brief: (§1)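 Mouse pharmacodynamic EPO assay (MoPED). Compound dosed iv; serum EPO measured 4 hr after dosing and reported in pg/mL. Minimum effective dose is the lowest dose giving EPO elevation.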

[2] = In vivo inhibition of HIF-PHD2 in C57BL/6 mouse assessed as serum erythropoietin level at 5 mg/kg, iv measured after 4 hrs; assay type: functional; method in brief: as §1
[3] = Protein binding in rhesus monkey plasma assessed as unbound fraction at 1 mg/kg, po or 0.5 mg/kg, iv; assay type: ADME, organism-based, Macaca mulatta; conditions: read-out: PPB
[4] = Volume of distribution at steady state in rat at 2 mg/kg, po or 1 mg/kg, iv; assay type: ADME, organism-based; conditions: in vivo, read-out: Vdss
[5] = Cmax in mouse at 2 mg/kg, po or 1 mg/kg, iv; assay type: ADME, organism-based; design: dose 2 mg/kg; conditions: in vivo
[6] = Clearance in rhesus monkey at 1 mg/kg, po or 0.5 mg/kg, iv; assay type: ADME, organism-based, Macaca mulatta; conditions: in vivo
Method in brief: (§2)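 Single-dose PK at 1 mg/kg po and 0.5 mg/kg iv. Mouse clearance is from blood; dog and rhesus clearance is from plasma. Mouse vehicle, both routes: DMSO:PEG400:water (5:40:55, v/v/v). Dog and monkey iv vehicle: PEG200:12%HPCD:water (30:12:58 v/v/v). Dog and monkey po vehicle: Imwitor:Tween (1:1 w/w).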

[7] = Cmax in dog at 1 mg/kg, po or 0.5 mg/kg, iv; assay type: ADME, organism-based, Canis lupus familiaris; design: dose 1 mg/kg; conditions: in vivo; method in brief: as §2
[8] = Oral bioavailability in rat at 2 mg/kg; assay type: ADME, organism-based; conditions: in vivo
[9] = Volume of distribution at steady state in dog at 1 mg/kg, po or 0.5 mg/kg, iv; assay type: ADME, organism-based, Canis lupus familiaris; conditions: in vivo, read-out: Vdss
Method in brief: (§3)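 Dog and rhesus monkey dosed 1 mg/kg po and 0.5 mg/kg iv. The iv vehicle was PEG200:12%HPCD:water (30:12:58 v/v/v); the po vehicle was Imwitor:Tween (1:1 w/w). Clearance was measured in plasma. Protein binding was measured in 100% serum.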

[10] = Oral bioavailability in rhesus monkey at 1 mg/kg; assay type: ADME, organism-based, Macaca mulatta; conditions: in vivo; method in brief: as §3
[11] = Oral bioavailability in mouse at 2 mg/kg; assay type: ADME, organism-based; conditions: in vivo
[12] = Cmax in rhesus monkey at 1 mg/kg, po or 0.5 mg/kg, iv; assay type: ADME, organism-based, Macaca mulatta; design: dose 1 mg/kg; conditions: in vivo; method in brief: as §2
[13] = Oral bioavailability in dog at 1 mg/kg; assay type: ADME, organism-based, Canis lupus familiaris; conditions: in vivo; method in brief: as §3
[14] = Clearance in dog at 1 mg/kg, po or 0.5 mg/kg, iv; assay type: ADME, organism-based, Canis lupus familiaris; conditions: in vivo; method in brief: as §2
[15] = Volume of distribution at steady state in rhesus monkey at 1 mg/kg, po or 0.5 mg/kg, iv; assay type: ADME, organism-based, Macaca mulatta; conditions: in vivo, read-out: Vdss; method in brief: as §3
[16] = In vivo inhibition of HIF-PHD2 in C57BL/6 mouse assessed as serum erythropoietin level at 50 mg/kg, iv measured after 4 hrs; assay type: functional; method in brief: as §1
[17] = Cmax in rat at 2 mg/kg, po or 1 mg/kg, iv; assay type: ADME, organism-based; design: dose 2 mg/kg; conditions: in vivo
[18] = Half life in rhesus monkey at 1 mg/kg, po or 0.5 mg/kg, iv; assay type: ADME, organism-based, Macaca mulatta; conditions: in vivo; method in brief: as §2
[19] = Volume of distribution at steady state in mouse at 2 mg/kg, po or 1 mg/kg, iv; assay type: ADME, organism-based; conditions: in vivo, read-out: Vdss
[20] = Clearance in mouse at 2 mg/kg, po or 1 mg/kg, iv; assay type: ADME, organism-based; conditions: in vivo
[21] = Clearance in rat at 2 mg/kg, po or 1 mg/kg, iv; assay type: ADME, organism-based; conditions: in vivo
[22] = Protein binding in mouse plasma assessed as unbound fraction at 2 mg/kg, po or 1 mg/kg, iv; assay type: ADME, organism-based; conditions: read-out: PPB
[23] = Protein binding in dog plasma assessed as unbound fraction at 1 mg/kg, po or 0.5 mg/kg, iv; assay type: ADME, organism-based, Canis lupus familiaris; conditions: read-out: PPB
[24] = Half life in mouse at 2 mg/kg, po or 1 mg/kg, iv; assay type: ADME, organism-based; conditions: in vivo
[25] = Half life in rat at 2 mg/kg, po or 1 mg/kg, iv; assay type: ADME, organism-based; conditions: in vivo
[26] = Protein binding in rat plasma assessed as unbound fraction at 2 mg/kg, po or 1 mg/kg, iv; assay type: ADME, organism-based; conditions: read-out: PPB
[27] = Half life in dog at 1 mg/kg, po or 0.5 mg/kg, iv; assay type: ADME, organism-based, Canis lupus familiaris; conditions: in vivo; method in brief: as §2
[28] = In vivo inhibition of HIF-PHD2 in C57BL/6 mouse assessed as serum erythropoietin level at 100 mg/kg, iv measured after 4 hrs; assay type: functional; method in brief: as §1
Egl nine homolog 1 [29] = molecular target: T1, Egl nine homolog 1 (Homo sapiens, UniProt Q9GZT9); assay: Inhibition of FLAG-tagged full-length HIF-PHD2 (unknown origin) expressed in baculovirus infected Sf9 cells using 2-oxoglutarate and HIF1alpha biotinyl-DLDLEMLAPYIPMDDDFQL as peptide substrates preincubated for 30 mins followed by substrate addition and measured after 2 hrs by LANCE assay
T1 sequence (Q9GZT9 whole entry): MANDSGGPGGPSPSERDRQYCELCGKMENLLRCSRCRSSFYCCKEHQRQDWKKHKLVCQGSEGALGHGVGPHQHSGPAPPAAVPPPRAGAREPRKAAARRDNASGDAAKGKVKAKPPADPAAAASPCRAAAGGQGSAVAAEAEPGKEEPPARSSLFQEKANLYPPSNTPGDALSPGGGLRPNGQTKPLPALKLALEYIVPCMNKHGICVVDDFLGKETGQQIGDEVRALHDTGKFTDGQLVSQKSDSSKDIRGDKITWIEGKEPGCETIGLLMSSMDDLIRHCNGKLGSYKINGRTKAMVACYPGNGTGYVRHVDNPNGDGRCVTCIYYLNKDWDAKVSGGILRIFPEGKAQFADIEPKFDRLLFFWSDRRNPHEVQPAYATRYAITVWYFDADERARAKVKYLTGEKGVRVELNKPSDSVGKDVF

[30] = In vivo inhibition of HIF-PHD2 in iv dosed C57BL/6 mouse assessed as minimum effective dose causing increase in serum erythropoietin levels measured after 4 hrs; assay type: functional; conditions: C57BL/6, iv, read-out: MED; method in brief: as §1
[31] = Plasma clearance in rat at 2 mg/kg, po or 1 mg/kg, iv; assay type: ADME, organism-based
Egl nine homolog 1 [32] = molecular target: T1, Egl nine homolog 1; assay: Inhibition of HIF-PHD2 (unknown origin)
[33] = molecular target: Voltage-gated inwardly rectifying potassium channel KCNH2 (Homo sapiens, UniProt Q12809); assay: Inhibition of human ERG
Voltage-gated inwardly rectifying potassium channel KCNH2, sequence (Q12809 whole entry): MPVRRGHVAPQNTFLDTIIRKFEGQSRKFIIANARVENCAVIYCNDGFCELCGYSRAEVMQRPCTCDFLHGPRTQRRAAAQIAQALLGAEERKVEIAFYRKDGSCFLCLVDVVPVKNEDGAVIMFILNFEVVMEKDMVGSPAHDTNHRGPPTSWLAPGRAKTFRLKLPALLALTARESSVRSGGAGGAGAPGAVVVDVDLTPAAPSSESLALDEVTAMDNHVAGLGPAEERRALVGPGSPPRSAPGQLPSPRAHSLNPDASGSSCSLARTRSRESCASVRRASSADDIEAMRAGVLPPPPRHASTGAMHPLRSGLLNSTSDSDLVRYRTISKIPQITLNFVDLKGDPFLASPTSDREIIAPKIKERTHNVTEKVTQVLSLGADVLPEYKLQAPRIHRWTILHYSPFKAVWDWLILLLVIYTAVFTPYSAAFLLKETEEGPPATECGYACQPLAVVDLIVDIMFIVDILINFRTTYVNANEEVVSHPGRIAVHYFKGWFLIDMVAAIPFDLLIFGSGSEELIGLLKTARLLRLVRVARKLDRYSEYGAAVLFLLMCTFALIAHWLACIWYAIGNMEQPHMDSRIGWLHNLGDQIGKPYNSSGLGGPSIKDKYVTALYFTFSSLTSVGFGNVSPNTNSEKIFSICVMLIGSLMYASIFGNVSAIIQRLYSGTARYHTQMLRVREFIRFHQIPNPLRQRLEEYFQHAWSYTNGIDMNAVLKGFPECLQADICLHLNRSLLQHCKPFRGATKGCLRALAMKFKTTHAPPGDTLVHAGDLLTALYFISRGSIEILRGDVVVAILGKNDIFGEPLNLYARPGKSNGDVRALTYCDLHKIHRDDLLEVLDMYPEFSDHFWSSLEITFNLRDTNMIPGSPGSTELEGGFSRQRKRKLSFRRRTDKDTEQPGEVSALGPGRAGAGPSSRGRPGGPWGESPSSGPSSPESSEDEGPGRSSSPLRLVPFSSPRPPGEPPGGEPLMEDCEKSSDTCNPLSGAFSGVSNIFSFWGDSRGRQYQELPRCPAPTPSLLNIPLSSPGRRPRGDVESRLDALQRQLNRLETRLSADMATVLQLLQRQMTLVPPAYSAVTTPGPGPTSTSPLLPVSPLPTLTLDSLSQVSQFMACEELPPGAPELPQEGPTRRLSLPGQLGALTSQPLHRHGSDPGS

[34] = In vivo inhibition of HIF-PHD2 in C57BL/6 mouse assessed as serum erythropoietin level at 1.5 mg/kg, iv measured after 4 hrs; assay type: functional; method in brief: as §1

fraction unbound [3]: 0.004 | Vd [4]: 0.06 L/kg | Cmax [5]: 30 µM | clearance [6]: 0.001 mL/min/kg | Cmax [7]: 11 µM | bioavailability [8]: 99% | Vd [9]: 0.1 L/kg | bioavailability [10]: 71% | bioavailability [11]: 98% | Cmax [12]: 22 µM | bioavailability [13]: 61% | clearance [14]: 0.004 mL/min/kg | Vd [15]: 0.13 L/kg | Cmax [17]: 49 µM | half-life [18]: 95 h | Vd [19]: 0.3 L/kg | clearance [20]: 1 mL/min/kg | clearance [21]: 0.2 mL/min/kg | fraction unbound [22]: 0.093 | fraction unbound [23]: 0.027 | half-life [24]: 3.7 h | half-life [25]: 4.2 h | fraction unbound [26]: 0.012 | half-life [27]: > 100 h
Compound: CC(C)(NC(=O)c1cnc(-n2cccn2)nc1O)c1ccccc1
Activity [16]: 24000 pg/mL | Activity [1]: 5000 pg/mL | Activity [2]: 460 pg/mL

bioavailability [8]: 3% | half-life [25]: 2.1 h
Compound: CC(C)(NC(=O)c1cnc(-n2cc(C(=O)O)cn2)nc1O)c1ccccc1
Activity [1]: 1900 pg/mL

IC50 (Egl nine homolog 1 [29]): > 2700 nM
Compound: CC(C)(NC(=O)c1cnc(-c2ccc(C(F)(F)F)cn2)nc1O)c1ccccc1

half-life [27]: 143 h
Compound: O=C(NCc1ccc(-c2ccccc2)cc1)c1cnc(-n2cccn2)nc1O

Vd [4]: 0.35 L/kg | clearance [31]: 2 mL/min/kg | bioavailability [8]: 67% | IC50 (Egl nine homolog 1 [32]): 110 nM | half-life [25]: 3.3 h
Compound: O=C(NCc1ccc(F)cc1)c1cnc(-c2ccccn2)nc1O
minimal effective dose [30]: 100 mg/kg | IC50 [33]: > 30000 nM | Activity [28]: 1200 pg/mL

bioavailability [8]: 5% | half-life [25]: 0.23 h
Compound: CC(C)(NC(=O)c1cnc(-c2cc(C(=O)O)ccn2)nc1O)c1ccccc1
minimal effective dose [30]: 15 mg/kg | Activity [1]: 220 pg/mL

bioavailability [8]: 61% | half-life [25]: 2.9 h
Compound: CC(C)(NC(=O)c1cnc(-c2cscn2)nc1O)c1ccccc1
Activity [28]: 2100 pg/mL

half-life [27]: 94 h
Compound: COc1ccc([C@H](C)NC(=O)c2cnc(-n3cccn3)nc2O)cc1
Activity [1]: 5300 pg/mL

half-life [27]: 60 h
Compound: C[C@H](NC(=O)c1cnc(-n2cccn2)nc1O)c1ccc(F)cc1
Activity [1]: 16000 pg/mL

Continued, molecule first:

Compound: C[C@H](NC(=O)c1cnc(-n2cccn2)nc1O)c1ccccc1
Activity [1]: 10000 pg/mL | Activity [2]: 690 pg/mL

Compound: Cc1nc(-c2ncc(C(=O)NC(C)(C)c3ccccc3)c(O)n2)cs1
Activity [28]: 110 pg/mL

Compound: C[C@@H](NC(=O)c1cnc(-n2cccn2)nc1O)c1ccc(F)cc1
Activity [1]: 350 pg/mL

Compound: COc1ccc(C(NC(=O)c2cnc(-n3cccn3)nc2O)c2ccc(OC)cc2)cc1
minimal effective dose [30]: 1.5 mg/kg | Activity [34]: 190 pg/mL | Activity [1]: 31000 pg/mL | Activity [2]: 740 pg/mL

Compound: C[C@@H](NC(=O)c1cnc(-n2cccn2)nc1O)c1ccccc1
Activity [1]: 322 pg/mL

Compound: O=C(NC(c1ccccc1)c1ccccc1)c1cnc(-n2cccn2)nc1O
Activity [1]: 2900 pg/mL

Compound: O=C(NCc1ccc(Cl)cc1)c1cnc(-n2cccn2)nc1O
Activity [1]: 1100 pg/mL

Compound: O=C(NC(c1ccccc1)c1ccccc1)c1cnc(-c2cccnn2)nc1O
IC50 [33]: > 30000 nM | Activity [1]: 1600 pg/mL | Activity [2]: 380 pg/mL

Compound: O=C(NCc1ccc(OC(F)(F)F)cc1)c1cnc(-n2cccn2)nc1O
Activity [16]: 8900 pg/mL | Activity [1]: 180 pg/mL
